Data taken from ChEMBL document CHEMBL1150832, “Phenylnaphthalene compounds from the subterranean part of Vitex rotundifolia and their antibacterial activity against methicillin-resistant Staphylococcus aureus” (2001).
Activity calls are given as the source filed them. No cut-off for these calls is given here.

System: Staphylococcus aureus
Test: Antimicrobial activity against methicillin-sensitive Staphylococcus aureus ATCC 6538 at 100 ug after 20 hrs by agar plate diffusion assay
Assay type: functional, organism-based
In short: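 Agar disk diffusion. Cells were grown on Mueller-Hinton agar at 37 °C for 24 h, resuspended in Mueller-Hinton broth to 108 CFU/mL and incubated again. They were then diluted to 105 CFU/mL and used to inoculate Mueller-Hinton agar plates. 6 mm disks loaded with 100 µg compound were placed on the plates and incubated 20 h at 37 °C. Inhibition zones >10 mm were scored positive.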

Row | SMILES | Activity
1 | COc1cc(-c2c(O)c(C=O)cc3cc(OC)c(O)cc23)ccc1O | inactive
2 | COc1cc(C[C@@H](CO)[C@H](CO)Cc2ccc(O)c(OC)c2)ccc1O | inactive
3 | COc1cc2cc3c(c(-c4ccc(OC)c(OC)c4)c2cc1O)COC3=O | inactive
4 | COc1ccc(-c2c(O)c(C=O)cc3ccc(O)c(OC)c23)cc1OC | inactive
5 | COc1ccc(-c2c3c(cc4ccc(O)c(OC)c24)C(=O)OC3)cc1OC | inactive
